In ChEMBL document CHEMBL1139372, “Docking studies on a new human immunodeficiency virus integrase-Mg-DNA complex: phenyl ring exploration and synthesis of 1H-benzylindole derivatives through fluorine substitutions” (J Med Chem, 2009):

Key:
[1] = molecular target: T1, Human immunodeficiency virus type 1 integrase (Human immunodeficiency virus 1, UniProt Q7ZJM1); experiment: Inhibition of HIV1 integrase activity by ELISA
Outline: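 In vitro overall integrase reaction measured by enzyme-linked immunosorbent assay; IC50 is the concentration giving 50% inhibition of overall integrase activity; average ± SD.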

[2] = molecular target: T1, Human immunodeficiency virus type 1 integrase; experiment: Inhibition of HIV1 integrase strand transfer activity by ELISA
Outline: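 Strand transfer step of integration measured in vitro by enzyme-linked immunosorbent assay; IC50 is the concentration giving 50% inhibition of strand transfer; average ± SD.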

[3] = test system: Human immunodeficiency virus 1; experiment: Antiviral activity against HIV1 3B infected in human MT4 cells assessed as inhibition of virus-induced cytopathic effect by MTT assay; type: functional, organism-based; conditions: Human immunodeficiency virus 1, 3B
Outline: (§1)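 Human lymphocyte MT-4 cultures infected with HIV-1; HIV-induced cytopathic effect read by MTT assay; EC50 is the concentration reducing cytopathic effect by 50%; average ± SD; SI is CC50/EC50.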

[4] = Cytotoxicity against human MT4 cells by MTT assay; type: cell-based
Outline: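 Uninfected MT-4 cells; viability read by MTT assay; CC50 is the concentration reducing viability by 50%; average ± SD; SI is CC50/EC50.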

[5] = Selectivity index, ratio of CC50 for human MT4 cells to EC50 for HIV1 3B; type: toxicity, cell-based; conditions: read-out: Ratio CC50/EC50; outline: as §1

T1 sequence (Q7ZJM1 whole entry): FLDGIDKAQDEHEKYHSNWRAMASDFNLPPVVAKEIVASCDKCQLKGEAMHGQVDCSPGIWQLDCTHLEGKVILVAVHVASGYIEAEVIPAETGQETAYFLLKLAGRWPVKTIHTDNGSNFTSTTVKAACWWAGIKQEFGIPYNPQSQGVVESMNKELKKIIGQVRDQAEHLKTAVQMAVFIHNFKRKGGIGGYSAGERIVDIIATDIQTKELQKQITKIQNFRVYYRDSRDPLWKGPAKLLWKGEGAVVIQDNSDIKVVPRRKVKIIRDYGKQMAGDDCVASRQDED

Work on `COc1cccc2c1c(C(=O)/C=C(\O)C(=O)O)cn2Cc1ccc(F)c(F)c1` yielded an IC50 [1] of 420 nM, an IC50 [2] of 600 nM and an EC50 [3] of 2800 nM. The CC50 [4] was 71 µM and the selectivity ratio [5] was 25.

`COc1cccc2c1c(C(=O)/C=C(\O)C(=O)O)cn2Cc1ccc(F)cc1` gave an EC50 [3] of 590 nM and a selectivity ratio [5] of 70.

For `COc1cccc2c1c(C(=O)/C=C(\O)C(=O)O)cn2Cc1cccc(F)c1F`, the IC50 [1] was 10 nM, the IC50 [2] was 120 nM and the EC50 [3] was 260 nM. It also gave a CC50 [4] of 17.5 µM and a selectivity ratio [5] of over 68.7.

`CCOC(=O)/C(O)=C/C(=O)c1cn(Cc2cc(F)ccc2F)c2cccc(OC)c12` gave an IC50 [1] of 1410 nM, an IC50 [2] of 400 nM and an EC50 [3] of 3150 nM. For the same compound, the CC50 [4] was 41.2 µM and the selectivity ratio [5] was 13.1.

In the case of `CCOC(=O)/C(O)=C/C(=O)c1cn(Cc2ccccc2F)c2cccc(OC)c12`, the IC50 [1] is reported as 380 nM, the IC50 [2] is reported as 720 nM and the EC50 [3] is reported as 1400 nM. It also gave a CC50 [4] of 63.3 µM and a selectivity ratio [5] of 45.3.

For `CCOC(=O)/C(O)=C/C(=O)c1cn(Cc2ccc(F)cc2F)c2cccc(OC)c12`, the IC50 [1] was 110 nM, the IC50 [2] was 670 nM and the EC50 [3] was 1950 nM. It also gave a CC50 [4] of 65.5 µM and a selectivity ratio [5] of 33.7.

In the case of `CCOC(=O)/C(O)=C/C(=O)c1cn(Cc2cc(F)c(F)c(F)c2)c2cccc(OC)c12`, the IC50 [1] is reported as 2000 nM, the IC50 [2] is reported as 1410 nM and the EC50 [3] is reported as 3960 nM. It also gave a CC50 [4] of 33.4 µM and a selectivity ratio [5] of 8.4.

Work on `COc1cccc2c1c(C(=O)/C=C(\O)C(=O)O)cn2Cc1cccc(F)c1` yielded an IC50 [1] of 30 nM, an IC50 [2] of 30 nM and an EC50 [3] of 380 nM. It also gave a CC50 [4] of 65.8 µM and a selectivity ratio [5] of 175.

Compound `CCOC(=O)/C(O)=C/C(=O)c1cn(Cc2ccc(F)c(F)c2F)c2cccc(OC)c12` has an IC50 [1] of 3010 nM, an IC50 [2] of 1150 nM and an EC50 [3] of 3150 nM. It also gave a CC50 [4] of 42.7 µM and a selectivity ratio [5] of over 13.

`COc1cccc2c1c(C(=O)/C=C(\O)C(=O)O)cn2Cc1ccc(F)cc1F` showed an IC50 [1] of 10 nM, an IC50 [2] of 20 nM and an EC50 [3] of 410 nM. For the same compound, the CC50 [4] was 20.8 µM and the selectivity ratio [5] was 50.7.

`CCOC(=O)/C(O)=C/C(=O)c1cn(Cc2cccc(F)c2F)c2cccc(OC)c12` showed an IC50 [1] of 5 nM, an IC50 [2] of 12 nM and an EC50 [3] of 1900 nM. The CC50 [4] was 21.1 µM and the selectivity ratio [5] was 11.1.

With `COc1cccc2c1c(C(=O)/C=C(\O)C(=O)O)cn2Cc1ccc(F)c(F)c1F` the IC50 [1] was 140 nM, the IC50 [2] was 280 nM and the EC50 [3] was 1150 nM. It also gave a CC50 [4] of 22.8 µM and a selectivity ratio [5] of 19.9.

With `COc1cccc2c1c(C(=O)/C=C(\O)C(=O)O)cn2Cc1cc(F)c(F)c(F)c1` the IC50 [1] was 60 nM, the IC50 [2] was 100 nM and the EC50 [3] was 2210 nM. It also gave a CC50 [4] of 23.3 µM and a selectivity ratio [5] of 10.5.

In the case of `COc1cccc2c1c(C(=O)/C=C(\O)C(=O)O)cn2Cc1ccccc1F`, the IC50 [1] is reported as 70 nM, the IC50 [2] is reported as 40 nM and the EC50 [3] is reported as 310 nM. For the same compound, the CC50 [4] was 70.5 µM and the selectivity ratio [5] was 228.

In the case of `CCOC(=O)/C(O)=C/C(=O)c1cn(Cc2c(F)cccc2F)c2cccc(OC)c12`, the IC50 [1] is reported as 360 nM, the IC50 [2] is reported as 70 nM and the EC50 [3] is reported as 2040 nM. For the same compound, the CC50 [4] was 63.4 µM and the selectivity ratio [5] was over 31.1.

For `COc1cccc2c1c(C(=O)/C=C(\O)C(=O)O)cn2Cc1cc(F)cc(F)c1`, the IC50 [1] was 440 nM, the IC50 [2] was 240 nM and the EC50 [3] was 2780 nM. For the same compound, the CC50 [4] was 29.5 µM and the selectivity ratio [5] was 10.6.

For `CCOC(=O)/C(O)=C/C(=O)c1cn(Cc2cccc(F)c2)c2cccc(OC)c12`, the IC50 [1] was 300 nM, the IC50 [2] was 2260 nM and the EC50 [3] was 2210 nM. It also gave a CC50 [4] of 63.2 µM and a selectivity ratio [5] of 28.5.

With `COc1cccc2c1c(C(=O)/C=C(\O)C(=O)O)cn2Cc1cc(F)ccc1F` the IC50 [1] was 50 nM, the IC50 [2] was 20 nM and the EC50 [3] was 410 nM. The CC50 [4] was 46.2 µM and the selectivity ratio [5] was 113.

`CCOC(=O)/C(O)=C/C(=O)c1cn(Cc2cc(F)cc(F)c2)c2cccc(OC)c12` showed an IC50 [1] of 1520 nM, an IC50 [2] of 2740 nM and an EC50 [3] of 5940 nM. It also gave a CC50 [4] of 34.7 µM and a selectivity ratio [5] of over 5.8.

`CCOC(=O)/C(O)=C/C(=O)c1cn(Cc2ccc(F)c(F)c2)c2cccc(OC)c12` gave an IC50 [1] of 26500 nM, an IC50 [2] of 1560 nM and an EC50 [3] of 80100 nM. The CC50 [4] was 125 µM and the selectivity ratio [5] was over 2.

`COc1cccc2c1c(C(=O)/C=C(\O)C(=O)O)cn2Cc1c(F)cccc1F` showed an IC50 [1] of 130 nM, an IC50 [2] of 80 nM and an EC50 [3] of 410 nM. The CC50 [4] was 44.3 µM and the selectivity ratio [5] was 108.

Work on `COc1cccc2c1c(C(=O)/C=C(\O)C(=O)O)cn2Cc1c(F)ccc(F)c1F` yielded an IC50 [1] of 130 nM, an IC50 [2] of 160 nM and an EC50 [3] of 650 nM. The CC50 [4] was 49.4 µM and the selectivity ratio [5] was 75.5.

For `CCOC(=O)/C(O)=C/C(=O)c1cn(Cc2c(F)ccc(F)c2F)c2cccc(OC)c12`, the IC50 [1] was 170 nM, the IC50 [2] was 820 nM and the EC50 [3] was 4840 nM. For the same compound, the CC50 [4] was 40.5 µM and the selectivity ratio [5] was 8.4.
